Data taken from ChEMBL document CHEMBL3352485 (J Med Chem, 2014).
Activity calls are given as the source filed them. The calls are words filed in the database; no cut-off is given here. Where a SMILES comes first, the peptide text is derived from it. [ ]: non-standard residue; d: D form. Arg(Me) = CNC(=N)NCCC[C@H](N)C(=O)O; azaGly = NNC(=O)O

What was measured:
[1] = molecular target: T1, KiSS-1 receptor (Homo sapiens, UniProt Q969F8); experiment: Agonist activity at human KISS1R transfected in CHO cells assessed as intracellular calcium flux after 24 hrs by functional FLIPR assay; format: cell-based
T1 sequence (Q969F8 whole entry): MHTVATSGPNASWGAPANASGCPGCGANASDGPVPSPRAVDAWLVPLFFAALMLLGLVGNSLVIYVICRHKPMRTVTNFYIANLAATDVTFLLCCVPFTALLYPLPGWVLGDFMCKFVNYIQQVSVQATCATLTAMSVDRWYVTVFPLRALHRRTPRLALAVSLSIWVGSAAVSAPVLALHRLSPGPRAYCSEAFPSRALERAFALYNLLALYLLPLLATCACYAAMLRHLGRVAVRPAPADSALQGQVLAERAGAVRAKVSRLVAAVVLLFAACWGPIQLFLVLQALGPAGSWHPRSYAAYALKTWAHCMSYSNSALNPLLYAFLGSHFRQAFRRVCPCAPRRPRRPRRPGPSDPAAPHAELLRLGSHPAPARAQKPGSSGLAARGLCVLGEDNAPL
Method in brief: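 CHO cells stably expressing human KISS1R were seeded at 15 000 cells/mL, cultured 24 h, then loaded with fluo-3 for 1 h at 37 °C in HBSS/HEPES (pH 7.4) with probenecid and FBS. Cells were washed in HBSS with 2.5 mM probenecid. Peptides came from 1 mM DMSO stocks diluted in buffer containing probenecid, 0.2% BSA and 0.1% CHAPS. Fluorescence was recorded on FLIPR for 3 min; peak counts over 0–180 s gave agonist activity.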

[2] = molecular target: T2, KiSS-1 receptor (Rattus norvegicus, UniProt Q924U1); experiment: Agonist activity at rat KISS1R transfected in CHO cells assessed as intracellular calcium flux after 24 hrs by functional FLIPR assay; format: cell-based
T2 sequence (Q924U1 whole entry): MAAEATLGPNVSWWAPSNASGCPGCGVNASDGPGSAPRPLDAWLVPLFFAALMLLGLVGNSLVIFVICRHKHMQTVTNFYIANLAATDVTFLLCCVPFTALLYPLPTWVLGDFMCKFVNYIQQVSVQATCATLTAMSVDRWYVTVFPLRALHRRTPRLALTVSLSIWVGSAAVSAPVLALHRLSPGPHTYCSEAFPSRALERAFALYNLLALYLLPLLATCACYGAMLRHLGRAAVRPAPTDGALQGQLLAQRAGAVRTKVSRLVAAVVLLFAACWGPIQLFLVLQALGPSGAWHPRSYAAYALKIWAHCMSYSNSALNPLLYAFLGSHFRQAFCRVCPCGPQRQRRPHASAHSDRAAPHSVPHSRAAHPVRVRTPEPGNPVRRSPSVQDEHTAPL

[3] = molecular target: T2, KiSS-1 receptor; experiment: Displacement of radioligand from rat KISS1R transfected in CHO cells; format: cell-based
[4] = system: Rattus norvegicus; experiment: Testosterone-suppressive activity in Crl:CD(SD) rat assessed as number of animal with plasma testosterone level below the limit of detection at 0.1 nmol/hr, sc through osmotic pumps measured after 6 days by RIA; format: functional
Method in brief: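 Peptide was dissolved in distilled water or 50% DMSO as 0.1–2 mM pump solutions and delivered by ALZET osmotic pumps implanted subcutaneously in the back of 9-week-old male Crl:CD(SD) rats (n = 5) under ether. Controls received distilled-water pumps. After 6 days, rats were decapitated and plasma was recovered with aprotinin/EDTA. Testosterone was measured by RIA, and the number of rats below the detection limit (0.04 ng/mL) was counted.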

[5] = system: Rattus norvegicus; experiment: Testosterone-suppressive activity in Crl:CD(SD) rat assessed as number of animal with plasma testosterone level below the limit of detection at 0.03 mol/hr, sc through osmotic pumps measured after 6 days by RIA; format: functional
[6] = molecular target: T1, KiSS-1 receptor; experiment: Displacement of radioligand from human KISS1R transfected in CHO cells; format: cell-based
Method in brief: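 Binding used membrane fractions prepared from CHO cells expressing recombinant human KISS1R.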

[7] = Stability of the compound in aqueous solution (JP1) assessed as residual ratio at pH 1.2 up to 1 week by HPLC analysis relative to initial level; format: physicochemical
Method in brief: (§1)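 Peptides in aqueous solution at pH 1.2 (JP1, containing 10% acetonitrile), 3, 5 or 7 were kept in the dark at 37 °C for up to 2 weeks. Peptide remaining was quantified from HPLC peak area, with detection at 230–280 nm. The residual ratio (stability index) was expressed relative to the time-0 amount, taken as 100%.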

[8] = Stability of the compound in aqueous solution assessed as residual ratio at pH 3 up to 1 week by HPLC analysis relative to initial level; format: physicochemical; method in brief: as §1
[9] = Stability of the compound in aqueous solution assessed as residual ratio at pH 5 up to 1 week by HPLC analysis relative to initial level; format: physicochemical; method in brief: as §1
[10] = Stability of the compound in aqueous solution assessed as residual ratio at pH 7 up to 1 week by HPLC analysis relative to initial level; format: physicochemical; method in brief: as §1
[11] = Stability of the compound in aqueous solution (JP1) assessed as residual ratio at pH 1.2 up to 2 weeks by HPLC analysis relative to initial level; format: physicochemical; method in brief: as §1
[12] = Stability of the compound in aqueous solution assessed as residual ratio at pH 3 up to 2 weeks by HPLC analysis relative to initial level; format: physicochemical; method in brief: as §1
[13] = Stability of the compound in aqueous solution assessed as residual ratio at pH 5 up to 2 weeks by HPLC analysis relative to initial level; format: physicochemical; method in brief: as §1
[14] = Stability of the compound in aqueous solution assessed as residual ratio at pH 7 up to 2 weeks by HPLC analysis relative to initial level; format: physicochemical; method in brief: as §1
[15] = system: Rattus norvegicus; experiment: Testosterone-suppressive activity in Crl:CD(SD) rat assessed as number of animal with plasma testosterone level below the limit of detection at 0.05 mol/hr, sc through osmotic pumps measured after 6 days by RIA; format: functional
[16] = system: Rattus norvegicus; experiment: Testosterone-suppressive activity in Crl:CD(SD) rat assessed as number of animal with plasma testosterone level below the limit of detection […], sc through osmotic pumps measured after 6 days by RIA; format: functional
[17] = AUC (0 to 24 hrs) in Sprague-Dawley rat at 1 mg/kg, iv after 24 hrs by LC-MS/MS analysis; format: ADME, organism-based; parameters: time < 24 hr, dose 1 mg/kg, route intravenous; details: plasma
Method in brief: (§2)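 Male Crl:CD(SD) rats (3 per group) got a single intravenous dose of 1 mg/kg. Blood was drawn at 5, 10, 15 and 30 min and at 1, 2, 4, 8 and 24 h. Plasma proteins were removed with 0.2% formic acid/methanol and acetonitrile, and the supernatant was treated with 0.4% formic acid. Peptide was quantified by LC-MS. Noncompartmental parameters were derived per rat, reported as mean ± SD (n = 3).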

[18] = Mean residence time in Sprague-Dawley rat at 1 mg/kg, iv after 24 hrs by LC-MS/MS analysis; format: ADME, organism-based; parameters: dose 1 mg/kg, route intravenous; details: in vivo; method in brief: as §2
[19] = Volume of distribution at steady state in Sprague-Dawley rat at 1 mg/kg, iv after 24 hrs by LC-MS/MS analysis; format: ADME, organism-based; parameters: dose 1 mg/kg, route intravenous; details: in vivo, read-out: Vdss; method in brief: as §2
[20] = Total clearance in Sprague-Dawley rat at 1 mg/kg, iv after 24 hrs by LC-MS/MS analysis; format: ADME, organism-based; parameters: dose 1 mg/kg, route intravenous; details: in vivo; method in brief: as §2
[21] = Cmax in Sprague-Dawley rat at 1 mg/kg, sc after 24 hrs by LC-MS/MS analysis; format: ADME, organism-based; parameters: dose 1 mg/kg, route subcutaneous; details: in vivo
Method in brief: (§3)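 Single subcutaneous dose of 1 mg/kg in male Crl:CD(SD) rats, n = 3 per group. Blood was sampled from 5 min to 24 h (5, 10, 15, 30 min; 1, 2, 4, 8, 24 h). Plasma was deproteinized with formic acid/methanol and acetonitrile, and peptide levels were measured by LC-MS. Noncompartmental analysis per animal gave Cmax, Tmax, AUC0-24h, MRT and BA; values are mean ± SD (n = 3).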

[22] = Tmax in Sprague-Dawley rat at 1 mg/kg, sc after 24 hrs by LC-MS/MS analysis; format: ADME, organism-based; parameters: dose 1 mg/kg, route subcutaneous; details: in vivo; method in brief: as §3
[23] = AUC (0 to 24 hrs) in Sprague-Dawley rat at 1 mg/kg, sc after 24 hrs by LC-MS/MS analysis; format: ADME, organism-based; parameters: time < 24 hr, dose 1 mg/kg, route subcutaneous; details: plasma; method in brief: as §3
[24] = Mean residence time in Sprague-Dawley rat at 1 mg/kg, sc after 24 hrs by LC-MS/MS analysis; format: ADME, organism-based; parameters: dose 1 mg/kg, route subcutaneous; details: in vivo; method in brief: as §3
[25] = Bioavailability in Sprague-Dawley rat at 1 mg/kg, sc after 24 hrs by LC-MS/MS analysis; format: ADME, organism-based; details: in vivo; method in brief: as §3
[26] = system: Rattus norvegicus; experiment: Testosterone-suppressive activity in Crl:CD(SD) rat assessed as plasma testosterone level below the limit of detection at 10 to 100 pmol/hr, sc continuous administration through osmotic pumps measured up to 1 week by RIA; format: functional, organism-based
Method in brief: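 Peptide in 50% DMSO was diluted in distilled water to 10, 30 or 100 μM pump solutions, giving 10–100 pmol/h by subcutaneous ALZET osmotic pump in male Crl:CD(SD) rats (n = 5). Vehicle served as control. Plasma testosterone was measured by RIA after 1 or 4 weeks, with values below 0.04 ng/mL set to 0.04. Results are mean ± SD of five rats, tested by one-tailed Shirley–Williams test versus vehicle.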

[27] = C5min in Sprague-Dawley rat at 1 mg/kg, iv after 5 mins by LC-MS/MS analysis; details: in vivo, read-out: Cmin
[28] = system: Rattus norvegicus; experiment: Stimulation of LH release in Crl:CD(SD) rat assessed as LH AUC (0 to 4 hrs) at 0.01 to 1 nmol/kg, sc single dose relative to metastin; format: functional
[29] = system: Rattus norvegicus; experiment: Stimulation of testosterone release in Crl:CD(SD) rat assessed as testosterone AUC (0 to 4 hrs) at 0.01 to 1 nmol/kg, sc single dose; format: functional, organism-based
[30] = species: Rattus norvegicus; experiment: Toxicity in rat; format: organism-based; details: in vivo
[31] = species: Canis familiaris; experiment: Toxicity in dog; format: organism-based, Canis lupus familiaris; details: in vivo

EC50 [1] [pM]	EC50 [2] [pM]	Ki [3] [pM]	Ki [6] [pM]	remaining at 168 h [7] [%]	remaining at 168 h [8] [%]	remaining at 168 h [9] [%]	remaining at 168 h [10] [%]	remaining at 336 h [11] [%]	remaining at 336 h [12] [%]	remaining at 336 h [13] [%]	remaining at 336 h [14] [%]	AUC(0-t) at 24 h [17] [ng·h/mL]	MRT [18] [min]	Vd [19] [L/kg]	clearance [20] [mL/min/kg]	Cmax [21] [ng/mL]	Structure (SMILES)	Activity [5] [%]	Activity [15] [%]	Activity [16] [animals]	other results
800	3700	110	–	–	–	–	–	–	–	–	–	–	–	–	–	–	CCCC(=O)N[C@H](Cc1ccc(O)cc1)C(=O)N[C@H](Cc1c[nH]c2ccccc12)C(=O)N[C@@H](CC(N)=O)C(=O)N[C@H](C(=O)N[C@@H](Cc1ccccc1)C(=O)NNC(=O)N[C@@H](CC(C)C)C(=O)N[C@@H](CCCNC(=N)NC)C(=O)N[C@@H](Cc1c[nH]c2ccccc12)C(N)=O)[C@@H](C)O	0	–	–	Activity [4]: 3 rats (n = 5)
940	3900	87	38	50.6	97.5	98.1	84.5	22.3	95	96.3	67.6	497	26.4	0.896	34.5	114	CNC(=N)NCCC[C@H](NC(=O)[C@H](CC(C)C)NC(=O)NNC(=O)[C@H](Cc1ccccc1)NC(=O)[C@@H](NC(=O)[C@H](CC(N)=O)NC(=O)[C@@H](Cc1c[nH]c2ccccc12)NC(=O)[C@@H](Cc1ccc(O)cc1)NC(C)=O)[C@@H](C)O)C(=O)N[C@@H](Cc1ccccc1)C(N)=O	4	5	0	Tmax [22]: 25.2 min; AUC(0-t) at 24 h [23]: 144 ng·h/mL; MRT [24]: 52.8 min; bioavailability [25]: 28.9%; inhibition [26]: Active; concentration at 5 min [27]: 1450 ng/mL
330	1300	69	36	55.6	97.7	95.9	79.7	28.8	95.6	93.6	66.4	1220	41.4	0.562	13.7	100	CNC(=N)NCCC[C@H](NC(=O)[C@H](CC(C)C)NC(=O)NNC(=O)[C@H](Cc1ccccc1)NC(=O)[C@@H](NC(=O)[C@H](CC(N)=O)NC(=O)[C@@H](Cc1c[nH]c2ccccc12)NC(=O)[C@@H](Cc1ccc(O)cc1)NC(C)=O)[C@@H](C)O)C(=O)N[C@@H](Cc1c[nH]c2ccccc12)C(N)=O (Ac-[dY][dW]NTF[azaGly]L[Arg(Me)]W-NH2)	4	5	0	Tmax [22]: 11.4 min; AUC(0-t) at 24 h [23]: 115 ng·h/mL; MRT [24]: 51.6 min; bioavailability [25]: 9.4%; inhibition [26]: Active; fold change (FC) [28]: 100; Activity [29]: Active; Activity [30]: Non-toxic; Activity [31]: Non-toxic; concentration at 5 min [27]: 2510 ng/mL
750	4100	170	89	58.3	98.7	98.5	82.6	33	96.8	97	69.8	1260	41.4	0.547	13.2	90	CNC(=N)NCCC[C@H](NC(=O)[C@H](CC(C)C)NC(=O)NNC(=O)[C@H](Cc1ccccc1)NC(=O)[C@@H](NC(=O)[C@H](CC(N)=O)NC(=O)[C@@H](Cc1ccncc1)NC(=O)[C@@H](Cc1ccc(O)cc1)NC(C)=O)[C@@H](C)O)C(=O)N[C@@H](Cc1c[nH]c2ccccc12)C(N)=O	–	5	2	Tmax [22]: 25.2 min; AUC(0-t) at 24 h [23]: 152 ng·h/mL; MRT [24]: 64.2 min; bioavailability [25]: 12.1%; inhibition [26]: Active; concentration at 5 min [27]: 2070 ng/mL
